Data on 13 compounds can be found in ChEMBL document CHEMBL3352573 (Bioorg Med Chem, 2014).

In the first data set the target is Melanocortin receptor 4 (Homo sapiens, UniProt P32245). As to the kind of experiment: Displacement of Eu-DTPA-NDP-a-MSH chelate from human melanocortin-4 receptor expressed in HEK293 cells after 1 hr by competitive DELFIA assay. The data set is classed as cell-based. The procedure, abridged: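 HEK293 cells stably carrying hMC4R (pcDNA3.1) were grown in DMEM plus 10% FBS, seeded at 12,000 cells/well and cultured 3 days. Whole cells were competed with unlabeled ligand against 10 nM (final) Eu-DTPA-NDP-α-MSH in binding medium (DMEM, 1 mM 1,10-phenanthroline, bacitracin, leupeptin, 0.3% BSA) for 1 h at 37 °C, in quadruplicate. EC50 and Hill slope came from variable-slope sigmoidal fits.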
Melanocortin receptor 4, sequence (P32245 whole entry): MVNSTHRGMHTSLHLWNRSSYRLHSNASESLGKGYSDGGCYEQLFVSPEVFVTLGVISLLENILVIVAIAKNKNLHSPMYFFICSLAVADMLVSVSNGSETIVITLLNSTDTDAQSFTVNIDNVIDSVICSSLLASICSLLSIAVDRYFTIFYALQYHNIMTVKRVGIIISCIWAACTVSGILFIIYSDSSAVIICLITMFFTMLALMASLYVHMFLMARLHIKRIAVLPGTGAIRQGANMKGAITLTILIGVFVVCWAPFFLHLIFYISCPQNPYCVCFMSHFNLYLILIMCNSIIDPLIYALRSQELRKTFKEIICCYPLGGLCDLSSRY
In the case of `CCCC[C@H](NC(=O)CNC(=O)[C@@H]1CCCN1C(=O)CNC(=O)[C@@H]1CCCN1C(=O)CNC(=O)[C@@H]1CCCN1C(=O)CNC(=O)[C@@H]1CCCN1C(=O)CNC(=O)[C@@H]1CCCN1C(=O)CNC(=O)[C@@H]1CCCN1C(=O)[C@H](Cc1c[nH]c2ccccc12)NC(=O)[C@H](CCCNC(=N)N)NC(=O)[C@@H](Cc1ccccc1)NC(=O)[C@H](Cc1cnc[nH]1)NC(=O)[C@H](CCC(=O)O)NC(=O)[C@H](CCCC)NC(=O)[C@H](CO)NC(C)=O)C(=O)N[C@H]1CC(=O)NCCCC[C@@H](C(N)=O)NC(=O)[C@H](Cc2c[nH]c3ccccc23)NC(=O)[C@H](CCCNC(=N)N)NC(=O)[C@@H](Cc2ccc3ccccc3c2)NC(=O)[C@H](Cc2cnc[nH]2)NC1=O`, the midpoint of the response, the EC50, lay at 4.1 nM. In other words, the single-digit nanomolar range.

On to `CCCC[C@H](NC(=O)CNC(=O)[C@@H]1CCCN1C(=O)CNC(=O)[C@@H]1CCCN1C(=O)CNC(=O)[C@@H]1CCCN1C(=O)CNC(=O)[C@@H]1CCCN1C(=O)CNC(=O)[C@@H]1CCCN1C(=O)CNC(=O)[C@@H]1CCCN1C(=O)CNC(=O)[C@@H]1CCCN1C(=O)CNC(=O)[C@@H]1CCCN1C(=O)CNC(=O)[C@@H]1CCCN1C(=O)[C@H](Cc1c[nH]c2ccccc12)NC(=O)[C@H](CCCNC(=N)N)NC(=O)[C@@H](Cc1ccccc1)NC(=O)[C@H](Cc1cnc[nH]1)NC(=O)[C@H](CCC(=O)O)NC(=O)[C@H](CCCC)NC(=O)[C@H](CO)NC(C)=O)C(=O)N[C@H]1CC(=O)NCCCC[C@@H](C(N)=O)NC(=O)[C@H](Cc2c[nH]c3ccccc23)NC(=O)[C@H](CCCNC(=N)N)NC(=O)[C@@H](Cc2ccc3ccccc3c2)NC(=O)[C@H](Cc2cnc[nH]2)NC1=O`, for which the EC50 (as a rule, the concentration needed to bring the measured effect to its halfway point) is 2 nM.

System in another data set: not listed separately
As to the kind of experiment: Retention time of the compound by reverse-phase HPLC method. In kind it is physicochemical. The procedure, abridged: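 Analytical reverse-phase HPLC on a C18 column (Jupiter 5U C18 300A), 10–40% acetonitrile with 0.1% TFA linear over 30 min at 1 mL/min, UV detection at 220 and 280 nm.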
`CCCC[C@H](NC(=O)COCC(=O)NCCCOCCOCCOCCCNC(=O)CNC(=O)[C@@H]1CCCN1C(=O)CNC(=O)[C@@H]1CCCN1C(=O)CNC(=O)[C@@H]1CCCN1C(=O)COCC(=O)NCCCOCCOCCOCCCNC(C)=O)C(=O)N[C@H]1CC(=O)NCCCC[C@@H](C(N)=O)NC(=O)[C@H](Cc2c[nH]c3ccccc23)NC(=O)[C@H](CCCNC(=N)N)NC(=O)[C@@H](Cc2ccc3ccccc3c2)NC(=O)[C@H](Cc2cnc[nH]2)NC1=O`: the Retention_time is given as 12.3 min.

The compound `CCCC[C@H](NC(C)=O)C(=O)N[C@H]1CC(=O)NCCCC[C@@H](C(=O)NCCCOCCOCCOCCCNC(=O)COCC(=O)N[C@@H](CCCC)C(=O)N[C@H]2CC(=O)NCCCC[C@@H](C(N)=O)NC(=O)[C@H](Cc3c[nH]c4ccccc34)NC(=O)[C@H](CCCNC(=N)N)NC(=O)[C@@H](Cc3ccc4ccccc4c3)NC(=O)[C@H](Cc3cnc[nH]3)NC2=O)NC(=O)[C@H](Cc2c[nH]c3ccccc23)NC(=O)[C@H](CCCNC(=N)N)NC(=O)[C@@H](Cc2ccc3ccccc3c2)NC(=O)[C@H](Cc2cnc[nH]2)NC1=O` showed a Retention_time of 14 min.

As to `CCCC[C@H](NC(=O)COCC(=O)NCCCOCCOCCOCCCNC(=O)COCC(=O)NCCCOCCOCCOCCCNC(C)=O)C(=O)N[C@H]1CC(=O)NCCCC[C@@H](C(N)=O)NC(=O)[C@H](Cc2c[nH]c3ccccc23)NC(=O)[C@H](CCCNC(=N)N)NC(=O)[C@@H](Cc2ccc3ccccc3c2)NC(=O)[C@H](Cc2cnc[nH]2)NC1=O`, the Retention_time stood at 12.5 min.

Take `CCCC[C@H](NC(C)=O)C(=O)N[C@H]1CC(=O)NCCCC[C@@H](C(=O)N2CCC[C@H]2C(=O)NCC(=O)N2CCC[C@H]2C(=O)NCC(=O)N2CCC[C@H]2C(=O)NCC(=O)N2CCC[C@H]2C(=O)NCC(=O)N2CCC[C@H]2C(=O)NCC(=O)N2CCC[C@H]2C(=O)NCC(=O)N2CCC[C@H]2C(=O)NCC(=O)N2CCC[C@H]2C(=O)NCC(=O)N2CCC[C@H]2C(=O)NCC(=O)N[C@@H](CCCC)C(=O)N[C@H]2CC(=O)NCCCC[C@@H](C(N)=O)NC(=O)[C@H](Cc3c[nH]c4ccccc34)NC(=O)[C@H](CCCNC(=N)N)NC(=O)[C@@H](Cc3ccc4ccccc4c3)NC(=O)[C@H](Cc3cnc[nH]3)NC2=O)NC(=O)[C@H](Cc2c[nH]c3ccccc23)NC(=O)[C@H](CCCNC(=N)N)NC(=O)[C@@H](Cc2ccc3ccccc3c2)NC(=O)[C@H](Cc2cnc[nH]2)NC1=O`: the Retention_time was 13.2 min.

For `CCCC[C@H](NC(=O)CNC(=O)[C@@H]1CCCN1C(=O)CNC(=O)[C@@H]1CCCN1C(=O)CNC(=O)[C@@H]1CCCN1C(=O)CNC(=O)[C@@H]1CCCN1C(=O)CNC(=O)[C@@H]1CCCN1C(=O)CNC(=O)[C@@H]1CCCN1C(=O)CNC(=O)[C@@H]1CCCN1C(=O)CNC(=O)[C@@H]1CCCN1C(=O)CNC(=O)[C@@H]1CCCN1C(=O)CNC(=O)[C@@H]1CCCN1C(=O)CNC(=O)[C@@H]1CCCN1C(=O)CNC(=O)[C@@H]1CCCN1C(C)=O)C(=O)N[C@H]1CC(=O)NCCCC[C@@H](C(N)=O)NC(=O)[C@H](Cc2c[nH]c3ccccc23)NC(=O)[C@H](CCCNC(=N)N)NC(=O)[C@@H](Cc2ccc3ccccc3c2)NC(=O)[C@H](Cc2cnc[nH]2)NC1=O`, the Retention_time is reported as 11.9 min.

`CCCC[C@H](NC(=O)CNC(=O)[C@@H]1CCCN1C(=O)CNC(=O)[C@@H]1CCCN1C(=O)CNC(=O)[C@@H]1CCCN1C(=O)CNC(=O)[C@@H]1CCCN1C(=O)CNC(=O)[C@@H]1CCCN1C(=O)CNC(=O)[C@@H]1CCCN1C(=O)CNC(=O)[C@@H]1CCCN1C(=O)CNC(=O)[C@@H]1CCCN1C(=O)CNC(=O)[C@@H]1CCCN1C(C)=O)C(=O)N[C@H]1CC(=O)NCCCC[C@@H](C(N)=O)NC(=O)[C@H](Cc2c[nH]c3ccccc23)NC(=O)[C@H](CCCNC(=N)N)NC(=O)[C@@H](Cc2ccc3ccccc3c2)NC(=O)[C@H](Cc2cnc[nH]2)NC1=O` registered a Retention_time of 11.9 min.

Regarding `CCCC[C@H](NC(=O)CNC(=O)[C@@H]1CCCN1C(=O)CNC(=O)[C@@H]1CCCN1C(=O)CNC(=O)[C@@H]1CCCN1C(=O)CNC(=O)[C@@H]1CCCN1C(=O)CNC(=O)[C@@H]1CCCN1C(=O)CNC(=O)[C@@H]1CCCN1C(=O)[C@H](Cc1c[nH]c2ccccc12)NC(=O)[C@H](CCCNC(=N)N)NC(=O)[C@@H](Cc1ccccc1)NC(=O)[C@H](Cc1cnc[nH]1)NC(=O)[C@H](CCC(=O)O)NC(=O)[C@H](CCCC)NC(=O)[C@H](CO)NC(C)=O)C(=O)N[C@H]1CC(=O)NCCCC[C@@H](C(N)=O)NC(=O)[C@H](Cc2c[nH]c3ccccc23)NC(=O)[C@H](CCCNC(=N)N)NC(=O)[C@@H](Cc2ccc3ccccc3c2)NC(=O)[C@H](Cc2cnc[nH]2)NC1=O`, the Retention_time is 12 min.

The compound `CCCC[C@H](NC(=O)CNC(=O)[C@@H]1CCCN1C(=O)CNC(=O)[C@@H]1CCCN1C(=O)CNC(=O)[C@@H]1CCCN1C(=O)CNC(=O)[C@@H]1CCCN1C(=O)CNC(=O)[C@@H]1CCCN1C(=O)CNC(=O)[C@@H]1CCCN1C(C)=O)C(=O)N[C@H]1CC(=O)NCCCC[C@@H](C(N)=O)NC(=O)[C@H](Cc2c[nH]c3ccccc23)NC(=O)[C@H](CCCNC(=N)N)NC(=O)[C@@H](Cc2ccc3ccccc3c2)NC(=O)[C@H](Cc2cnc[nH]2)NC1=O` registered a Retention_time of 11.9 min.

In turn, `CCCC[C@H](NC(C)=O)C(=O)N[C@H]1CC(=O)NCCCC[C@@H](C(=O)NCCCOCCOCCOCCCNC(=O)COCC(=O)N2CCC[C@H]2C(=O)NCC(=O)N2CCC[C@H]2C(=O)NCC(=O)N2CCC[C@H]2C(=O)NCC(=O)NCCCOCCOCCOCCCNC(=O)COCC(=O)N[C@@H](CCCC)C(=O)N[C@H]2CC(=O)NCCCC[C@@H](C(N)=O)NC(=O)[C@H](Cc3c[nH]c4ccccc34)NC(=O)[C@H](CCCNC(=N)N)NC(=O)[C@@H](Cc3ccc4ccccc4c3)NC(=O)[C@H](Cc3cnc[nH]3)NC2=O)NC(=O)[C@H](Cc2c[nH]c3ccccc23)NC(=O)[C@H](CCCNC(=N)N)NC(=O)[C@@H](Cc2ccc3ccccc3c2)NC(=O)[C@H](Cc2cnc[nH]2)NC1=O` showed a Retention_time of 13.6 min.

Turning to `CCCC[C@H](NC(=O)COCC(=O)NCCCOCCOCCOCCCNC(C)=O)C(=O)N[C@H]1CC(=O)NCCCC[C@@H](C(N)=O)NC(=O)[C@H](Cc2c[nH]c3ccccc23)NC(=O)[C@H](CCCNC(=N)N)NC(=O)[C@@H](Cc2ccc3ccccc3c2)NC(=O)[C@H](Cc2cnc[nH]2)NC1=O`, the Retention_time is 12.5 min.

For `CCCC[C@H](NC(C)=O)C(=O)N[C@H]1CC(=O)NCCCC[C@@H](C(=O)NCCCOCCOCCOCCCNC(=O)COCC(=O)NCCCOCCOCCOCCCNC(=O)COCC(=O)N[C@@H](CCCC)C(=O)N[C@H]2CC(=O)NCCCC[C@@H](C(N)=O)NC(=O)[C@H](Cc3c[nH]c4ccccc34)NC(=O)[C@H](CCCNC(=N)N)NC(=O)[C@@H](Cc3ccc4ccccc4c3)NC(=O)[C@H](Cc3cnc[nH]3)NC2=O)NC(=O)[C@H](Cc2c[nH]c3ccccc23)NC(=O)[C@H](CCCNC(=N)N)NC(=O)[C@@H](Cc2ccc3ccccc3c2)NC(=O)[C@H](Cc2cnc[nH]2)NC1=O`, the Retention_time amounted to 13.9 min.

`CCCC[C@H](NC(=O)CNC(=O)[C@@H]1CCCN1C(=O)CNC(=O)[C@@H]1CCCN1C(=O)CNC(=O)[C@@H]1CCCN1C(=O)CNC(=O)[C@@H]1CCCN1C(=O)CNC(=O)[C@@H]1CCCN1C(=O)CNC(=O)[C@@H]1CCCN1C(=O)CNC(=O)[C@@H]1CCCN1C(=O)CNC(=O)[C@@H]1CCCN1C(=O)CNC(=O)[C@@H]1CCCN1C(=O)[C@H](Cc1c[nH]c2ccccc12)NC(=O)[C@H](CCCNC(=N)N)NC(=O)[C@@H](Cc1ccccc1)NC(=O)[C@H](Cc1cnc[nH]1)NC(=O)[C@H](CCC(=O)O)NC(=O)[C@H](CCCC)NC(=O)[C@H](CO)NC(C)=O)C(=O)N[C@H]1CC(=O)NCCCC[C@@H](C(N)=O)NC(=O)[C@H](Cc2c[nH]c3ccccc23)NC(=O)[C@H](CCCNC(=N)N)NC(=O)[C@@H](Cc2ccc3ccccc3c2)NC(=O)[C@H](Cc2cnc[nH]2)NC1=O` showed a Retention_time of 12 min.

The compound `CCCC[C@H](NC(C)=O)C(=O)N[C@H]1CC(=O)NCCCC[C@@H](C(=O)N2CCC[C@H]2C(=O)NCC(=O)N2CCC[C@H]2C(=O)NCC(=O)N2CCC[C@H]2C(=O)NCC(=O)N2CCC[C@H]2C(=O)NCC(=O)N2CCC[C@H]2C(=O)NCC(=O)N2CCC[C@H]2C(=O)NCC(=O)N2CCC[C@H]2C(=O)NCC(=O)N2CCC[C@H]2C(=O)NCC(=O)N2CCC[C@H]2C(=O)NCC(=O)N2CCC[C@H]2C(=O)NCC(=O)N2CCC[C@H]2C(=O)NCC(=O)N2CCC[C@H]2C(=O)NCC(=O)N[C@@H](CCCC)C(=O)N[C@H]2CC(=O)NCCCC[C@@H](C(N)=O)NC(=O)[C@H](Cc3c[nH]c4ccccc34)NC(=O)[C@H](CCCNC(=N)N)NC(=O)[C@@H](Cc3ccc4ccccc4c3)NC(=O)[C@H](Cc3cnc[nH]3)NC2=O)NC(=O)[C@H](Cc2c[nH]c3ccccc23)NC(=O)[C@H](CCCNC(=N)N)NC(=O)[C@@H](Cc2ccc3ccccc3c2)NC(=O)[C@H](Cc2cnc[nH]2)NC1=O` registered a Retention_time of 13.1 min.
